Compounds with a hit are over-represented: about 2.3% of the library has one in this group of screens.
TRPC4 agonist: activators of mouse TRPC4 channel, primary screen, Fluo4 calcium, HEK293 TRPC4beta/mu-opioid cells. B-score at 10 µM. Short transient receptor potential channel 4 (Mus musculus), Q9QUQ5. Fluo4 calcium fluorescence; active compounds read high. actives 0.49% (n = 310,000);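 active = B-score above 5 SD of library B-scores, and initial fluorescence ratio not above library mean plus 5 SD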;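 note: positive B-score marks a calcium rise read as TRPC4 activation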
Target sequence (Q9QUQ5 whole entry, looked up): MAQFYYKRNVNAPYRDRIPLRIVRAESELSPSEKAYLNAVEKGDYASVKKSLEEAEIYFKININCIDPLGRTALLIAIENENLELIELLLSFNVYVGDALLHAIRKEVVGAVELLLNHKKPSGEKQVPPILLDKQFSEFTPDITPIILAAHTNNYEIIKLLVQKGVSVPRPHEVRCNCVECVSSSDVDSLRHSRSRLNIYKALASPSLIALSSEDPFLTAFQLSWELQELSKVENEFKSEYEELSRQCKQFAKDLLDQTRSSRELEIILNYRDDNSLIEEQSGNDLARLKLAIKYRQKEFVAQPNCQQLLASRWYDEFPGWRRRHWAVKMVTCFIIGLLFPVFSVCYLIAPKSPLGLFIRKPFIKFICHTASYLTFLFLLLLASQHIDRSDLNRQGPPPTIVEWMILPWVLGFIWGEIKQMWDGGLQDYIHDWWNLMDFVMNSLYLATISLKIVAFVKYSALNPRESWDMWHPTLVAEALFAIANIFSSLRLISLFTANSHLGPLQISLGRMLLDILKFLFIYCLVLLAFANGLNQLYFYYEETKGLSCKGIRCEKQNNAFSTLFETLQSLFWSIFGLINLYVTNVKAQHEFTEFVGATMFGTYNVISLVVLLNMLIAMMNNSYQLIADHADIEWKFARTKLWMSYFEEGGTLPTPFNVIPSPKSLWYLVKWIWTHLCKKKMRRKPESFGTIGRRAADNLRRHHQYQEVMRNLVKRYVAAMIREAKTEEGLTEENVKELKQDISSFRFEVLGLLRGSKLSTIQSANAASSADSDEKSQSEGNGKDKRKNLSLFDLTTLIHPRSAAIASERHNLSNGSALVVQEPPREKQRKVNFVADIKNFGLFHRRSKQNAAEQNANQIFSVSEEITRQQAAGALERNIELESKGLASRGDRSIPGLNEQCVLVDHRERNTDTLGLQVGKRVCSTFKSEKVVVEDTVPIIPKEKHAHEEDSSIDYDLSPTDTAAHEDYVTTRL
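Assay system – TRPC4beta and mu-opioid receptor HEK293 stable cells · Measured by – Fluo4 fluorescence, kinetic · Schedule – dye loading 45 min room temperature, 110 s kinetic read · Read-out – B-scored integrated calcium fluorescence ratio · Controls – buffer and maximal DAMGO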
TRPC4 PAM: positive allosteric modulators of TRPC4, primary screen, cell-based, mouse TRPC4beta, HEK293 mu-opioid, Fluo-4 calcium. Short transient receptor potential channel 4 (Mus musculus), Q9QUQ5. DAMGO EC20, Fluo-4 Ca2+ flux; active compounds read high. B-score at 10 µM. actives 0.42% (n = 310,000). AID 2227, 2009;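 active = B-score of calcium response area above 5 SD of library B-scores, with initial fluorescence ratio within 5 SD of library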;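 note: B-score of integrated fluorescence ratio over time as area under calcium response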
TRPC6 inh: mouse TRPC6 channel inhibitors, primary screen, cell-based, HEK293, membrane potential dye | Short transient receptor potential channel 6 (Mus musculus), Q61143 | ACh-evoked depolarization; active compounds read low | B-score at 10 µM | actives 1.1% (n = 310,000);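 active = B-score under library mean minus 3 SD, initial fluorescence not abnormally high, positive integrated signal ratio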;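 note: B-score derived from integrated fluorescence ratio over the kinetic read; more negative B-score means stronger inhibition of depolarization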
TRPC4 inh: inhibitors of mouse TRPC4 channel, primary screen, Fluo4 calcium, HEK293 TRPC4beta/mu-opioid cells; Short transient receptor potential channel 4 (Mus musculus), Q9QUQ5; AID 2247, 2010; B-score at 10 µM; DAMGO-evoked Fluo4 calcium flux; active compounds read low; actives 0.39% (n = 300,000);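 active = B-score over 3 SD under the library average, no early fluorescence shift, positive overall ratio signal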
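Assay system: HEK293 cells with stable TRPC4beta plus mu-opioid receptor expression; Probe or stimulus: DAMGO in two steps, submaximal then maximal; Dosing: single-point compound dosing; Measured by: Fluo4 calcium-dye fluorescence, kinetic read; Read-out basis: B score from integrated Fluo4 fluorescence ratio.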
TRPC6 activator: mouse TRPC6 channel activators, primary screen, cell-based, HEK293, membrane potential dye | HEK293-TRPC6 membrane potential dye fluorescence; active compounds read high | actives 0.13% (n = 310,000) | Short transient receptor potential channel 6 (Mus musculus), Q61143 | B-score at 10 µM;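 active = B-score of the integrated fluorescence ratio above library mean plus 3 SD, and starting fluorescence ratio within library mean plus 5 SD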;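 note: higher score means more depolarization so channel activation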
Starred values were filed as active, the others as inactive; ! = not active in a repeat.

How did COc1cccc(CNCCc2ccccc2)c1OC do in these assays?
TRPC4 agonist: inactive; TRPC4 PAM: inactive; TRPC6 inh: inactive; TRPC4 inh: inactive; TRPC6 activator: inactive

Results for O=[N+]([O-])c1ccc(N2CCNCC2)c2ncccc12 ?
TRPC4 agonist: 69*; TRPC4 PAM: 24*; TRPC6 inh: -5.55*; TRPC4 inh: inactive; TRPC6 activator: inactive

What do the screens show for `O=P(Nc1c(Cl)cccc1Cl)(c1ccccc1)c1nc2c(s1)CCCC2` (stereo not given)?
TRPC4 agonist: inactive; TRPC4 PAM: inactive; TRPC6 inh: inactive; TRPC4 inh: inactive; TRPC6 activator: inactive

How did CCC(COC(=O)c1cc(OC)c(OC)c(OC)c1)(c1ccccc1)N(C)C (stereo not given) do in these assays?
TRPC4 agonist: 54*!; TRPC4 PAM: inactive; TRPC6 inh: inactive; TRPC4 inh: inactive; TRPC6 activator: inactive

What do the screens show for `O=C1NC2NC(=O)N([N+](=O)[O-])C2N1` (stereo not given)?
TRPC4 agonist: inactive; TRPC4 PAM: inactive; TRPC6 inh: inactive; TRPC4 inh: inactive; TRPC6 activator: inactive

What do the screens show for `CN1CCN(c2cc([N+](=O)[O-])ccc2Cl)CC1`?
TRPC4 agonist: inactive; TRPC4 PAM: inactive; TRPC6 inh: inactive; TRPC4 inh: inactive; TRPC6 activator: inactive

Results for O=S(=O)(c1ccccc1)N1CC1c1ccccc1 (stereo not given) ?
TRPC4 agonist: inactive; TRPC4 PAM: inactive; TRPC6 inh: inactive; TRPC4 inh: inactive; TRPC6 activator: inactive

What do the screens show for `Clc1ccc2c(c1)C(OC1CN3CCC1CC3)c1ccccc1CS2` (stereo not given)?
TRPC4 agonist: inactive; TRPC4 PAM: inactive; TRPC6 inh: inactive; TRPC4 inh: inactive; TRPC6 activator: inactive

What do the screens show for `Brc1ccc2c(c1)C(OC1CN3CCC1CC3)c1ccccc1CS2` (stereo not given)?
TRPC4 agonist: inactive; TRPC4 PAM: 29*; TRPC6 inh: inactive; TRPC4 inh: inactive; TRPC6 activator: inactive

How did Cc1cc(OC(=O)N(C)C)nc(SCc2c(Cl)cccc2Cl)n1 do in these assays?
TRPC4 agonist: inactive; TRPC4 PAM: 11*; TRPC6 inh: inactive; TRPC4 inh: inactive; TRPC6 activator: inactive

Results for Cc1ccc(CN2CCCC(C(=O)c3cccc(C(F)(F)F)c3)C2)o1 (stereo not given) ?
TRPC4 agonist: inactive; TRPC4 PAM: inactive; TRPC6 inh: inactive; TRPC4 inh: inactive; TRPC6 activator: inactive

Results for Clc1ccc(N2CCNCC2)nn1 ?
TRPC4 agonist: inactive; TRPC4 PAM: 22*; TRPC6 inh: inactive; TRPC4 inh: inactive; TRPC6 activator: inactive

What do the screens show for `Cc1nn(Cc2ccc(Cl)cc2Cl)c(Cl)c1C(=O)O`?
TRPC4 agonist: inactive; TRPC4 PAM: inactive; TRPC6 inh: inactive; TRPC4 inh: inactive; TRPC6 activator: inactive

How did COc1ccc(C2NCCc3[nH]cnc32)cc1 (stereo not given) do in these assays?
TRPC4 agonist: 175*; TRPC4 PAM: inactive; TRPC6 inh: inactive; TRPC4 inh: inactive; TRPC6 activator: inactive

Results for COC(=O)C1=C(c2cc3ccccc3s2)C[C@@H]2CC[C@H]1N2C(=O)NCc1ccco1 ?
TRPC4 agonist: inactive; TRPC4 PAM: inactive; TRPC6 inh: inactive; TRPC4 inh: inactive; TRPC6 activator: inactive

How did Clc1ccc(C[n+]2c(-c3ccccc3)cc(-c3ccccc3)cc2-c2ccccc2)cc1 do in these assays?
TRPC4 agonist: inactive; TRPC4 PAM: inactive; TRPC6 inh: -5.19*; TRPC4 inh: inactive; TRPC6 activator: inactive

How did CCOc1c(Cl)cc(CNCCc2c[nH]c3ccccc23)cc1OC do in these assays?
TRPC4 agonist: 53*; TRPC4 PAM: inactive; TRPC6 inh: inactive; TRPC4 inh: inactive; TRPC6 activator: inactive

What do the screens show for `COc1cccc(-n2c(CN3CCN(C)CC3)nc3ccc([N+](=O)[O-])cc3c2=O)c1`?
TRPC4 agonist: inactive; TRPC4 PAM: inactive; TRPC6 inh: inactive; TRPC4 inh: inactive; TRPC6 activator: inactive

What do the screens show for `COC(=O)C(O)(c1ccc(NC(=S)NC(=O)c2ccc(Cl)cc2Cl)c(C)c1)C(F)(F)F` (stereo not given)?
TRPC4 agonist: inactive; TRPC4 PAM: 32*; TRPC6 inh: inactive; TRPC4 inh: inactive; TRPC6 activator: inactive

What do the screens show for `COCCCN1Cc2ccccc2C1=N`?
TRPC4 agonist: inactive; TRPC4 PAM: inactive; TRPC6 inh: inactive; TRPC4 inh: inactive; TRPC6 activator: inactive

How did CSc1nnc(OC(=O)N(C)C)n1-c1ccc(Cl)cc1 do in these assays?
TRPC4 agonist: inactive; TRPC4 PAM: inactive; TRPC6 inh: inactive; TRPC4 inh: inactive; TRPC6 activator: inactive

How did CN(C)c1ccc(/C=C2/C(=N\O)C3CCN2CC3)cc1 do in these assays?
TRPC4 agonist: inactive; TRPC4 PAM: inactive; TRPC6 inh: inactive; TRPC4 inh: inactive; TRPC6 activator: inactive

Results for N=c1c2c(n(Cc3ccc(Cl)cc3Cl)c3c1CCC3)CCCC2 ?
TRPC4 agonist: inactive; TRPC4 PAM: inactive; TRPC6 inh: -5.12*; TRPC4 inh: inactive; TRPC6 activator: inactive

What do the screens show for `O=C(c1ccc(C(F)(F)F)cc1)C1CCCN(Cc2ccncc2)C1` (stereo not given)?
TRPC4 agonist: 51*; TRPC4 PAM: inactive; TRPC6 inh: inactive; TRPC4 inh: inactive; TRPC6 activator: inactive

What do the screens show for `O=P(Nc1ccccc1)(Nc1ccccc1)Oc1ccc(Cl)cc1`?
TRPC4 agonist: inactive; TRPC4 PAM: 10*; TRPC6 inh: inactive; TRPC4 inh: inactive; TRPC6 activator: inactive

What do the screens show for `COC(=O)C(O)(c1ccc(NC(=S)NC(=O)c2ccc(Cl)cc2Cl)cc1)C(F)(F)F` (stereo not given)?
TRPC4 agonist: inactive; TRPC4 PAM: inactive; TRPC6 inh: inactive; TRPC4 inh: inactive; TRPC6 activator: inactive

What do the screens show for `COc1ccc(C(CNC(=O)CCc2ccsc2)N(C)C)cc1` (stereo not given)?
TRPC4 agonist: 108*; TRPC4 PAM: inactive; TRPC6 inh: inactive; TRPC4 inh: inactive; TRPC6 activator: inactive

Assay outcomes: PubChem BioAssay, Johns Hopkins Ion Channel Center
